# MC4R antagonist: blocks human MC4R cAMP signaling; P32245; MC4R-expressing cells, MTII-stimulated cAMP, LANCE TR-FRET; inhibition, % at 6.5 µM; 360,000 tested, 0.48% active; AID 540295;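 active = inhibition above its plate's cutoff, the mean of tested wells on that plate plus 3 SD, cut at about 29% in these data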;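 note: 0% = Melanotan II alone and 100% = Melanotan II plus saturating MCL0020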
#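 Material – human MC4R-expressing U2OS cells · Repeats – no replicates · Detection – TR-FRET with Eu-cAMP and labeled anti-cAMP, 671 nm · Times – compound 30 min, challenge 1 h, detection 1 h · Compound – single nominal compound dose of 6.5 µM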
# AI-2 QS modul: modulators of Vibrio harveyi AI-2 quorum sensing system. Vibrio harveyi JMH597 AI-2 luminescence/OD600 ratio, 9 h; active compounds read low; strain lacks LuxN and CqsS sensors; 0 = neutral-control median. activity change, % at 7.5 µM. 300,000 tested, 0.4% active. AID 2094; in the data active = activity change below about -75%, passing the limit was not always enough;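 note: luminescence divided by OD600 gain over 9 h not by final OD600 alone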
# MC4R barr agon: agonists of human melanocortin 4 receptor (MC4R) beta-arrestin | activation, % at 8.9 µM | 360,000 tested, 0.98% active | P32245 | U2OS MC4R beta-arrestin complementation, luminescence; percent of melanotan II response, DMSO zero;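 active = activation above a per-plate cutoff, the mean activation of sample wells on that plate plus 3 SD, cut at about 8% in these data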
# NTR1 agonist: agonists of human neurotensin receptor NTR1 | P30989 | NTR1-U2OS beta-arrestin-GFP spot imaging, agonist mode | 330,000 tested, 0.17% active | activation, % at 20 µM;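 active = activation at or above 40% of the spot to cytoplasm intensity ratio, with at least 20 cells analyzed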;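 note: 0% = DMSO without peptide and 100% = 100 nM NTR1 peptide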
# Target sequence (P30989 whole entry, looked up): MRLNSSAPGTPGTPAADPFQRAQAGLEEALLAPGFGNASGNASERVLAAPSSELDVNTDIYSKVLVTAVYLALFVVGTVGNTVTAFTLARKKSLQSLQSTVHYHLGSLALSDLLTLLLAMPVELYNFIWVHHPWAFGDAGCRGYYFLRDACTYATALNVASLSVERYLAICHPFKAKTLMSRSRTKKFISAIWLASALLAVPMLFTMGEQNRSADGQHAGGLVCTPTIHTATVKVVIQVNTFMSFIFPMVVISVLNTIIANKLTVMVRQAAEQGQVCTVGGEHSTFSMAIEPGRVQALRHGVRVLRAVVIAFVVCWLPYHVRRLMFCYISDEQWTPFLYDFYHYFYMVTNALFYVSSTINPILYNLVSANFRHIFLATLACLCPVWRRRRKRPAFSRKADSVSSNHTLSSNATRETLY
# NTR1 ag conf: confirmation of agonists of human NTR1 | shares compounds with NTR1 agonist | NTR1-U2OS beta-arrestin-GFP translocation imaging | activation, % at 20 µM | 480 tested, 38% active;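 active = mean activation at 20 µM of at least 40%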;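 note: 0% = DMSO without peptide and 100% = 100 nM NTR1 peptide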
# Starred values were filed as active, the others as inactive; / = no result shown. Most compounds without a hit are left out; they make up all but 1.8% or so of the library.
SMILES,MC4R antagonist,AI-2 QS modul,MC4R barr agon,NTR1 agonist,NTR1 ag conf
Cc1ccc(C(=O)COC(=O)COc2ccccc2[N+](=O)[O-])s1,5.0,/,0.2,0.7,/
CSc1nnc(NC(=O)C23CC4CC(CC(C4)C2)C3)s1,11.9,13.5,-1.6,51.5*,53.2*
COc1ccc(C2(c3ccc(OC)cc3)NC(=O)N(CC(=O)Nc3ccc(OC(F)F)cc3)C2=O)cc1,2.5,2.9,0.2,2.5,/
CC1(c2ccc(OC(F)F)cc2)NC(=O)N(CC(=O)Nc2ccc(S(N)(=O)=O)cc2)C1=O (stereo not given),-0.1,-14.0,-2.1,-1.1,/
CC(C(=O)OCC(=O)N(C)C1(C#N)CCCCC1)N1C(=O)c2ccccc2C1=O (stereo not given),3.6,/,-2.7,-1.5,/
COC(=O)c1ccc2c(c1)C(C)(C)C(/C=C/c1ccc(O)cc1)=[N+]2C,-3.1,8.5,-5.9,46.2*,51.4*
CNC(=O)Nc1ccccc1F,8.7,-0.3,1.0,-1.0,/
Cc1ccc(C(=O)Nc2nnc(NC(=S)Nc3ccccc3)s2)cc1,-2.2,8.5,-3.5,72.9*,57.6*
N=c1c(C(=O)NCc2ccccc2)cc2c(=O)n3ccccc3nc2n1Cc1ccco1,-53.9,16.5,-2.2,16.2,/
Oc1ccc(/C=N/Nc2nc(N3CCCCCC3)nc(N3CCCCCC3)n2)c(O)c1,15.6,15.3,2.2,43.6*,39.2
O=c1cc(-c2ccc(O)cc2)oc2cc(O)c(C3OC(CO)C(O)C(O)C3O)c(O)c12 (stereo not given),4.6,2.2,0.3,40.8*,52.3*
O=C(COc1ccccc1)NCC(=O)N/N=C/c1ccc(O)cc1O,7.0,25.4,-0.5,42.2*,39.8
COc1cc(/C=N/Nc2ccc(C(=O)O)cc2)cc(OC)c1OC,-11.9,16.6,-0.2,0.7,/
Cc1cc(C)c2c(c1)/C(=C/C(=O)c1ccc(Br)s1)C(=O)N2,12.5,13.5,-0.5,57.8*,68.3*
CCOc1ccc(C(=O)Nc2nnc(NC(=S)Nc3ccccc3)s2)cc1,4.8,32.8,-1.1,60.7*,45.7*
COc1cc([N+](=O)[O-])ccc1NC(=O)Nc1nc2c(s1)CCCC2,5.9,-2.8,0.0,42.6*,17.7
CC(C)(C)c1ccc(OCCOc2ccc(C(C)(C)C)cc2NC=O)c(NC=O)c1,22.6,36.4,2.0,42.9*,22.6
COc1ccccc1C(=O)NCC(=O)OCc1nnc(-c2ccccc2)o1,4.9,/,0.8,/,/
CCCN(CC(=O)Nc1ccccc1C)C(=O)C1CCN(S(=O)(=O)c2ccc(C)c(C)c2)CC1,-4.7,/,-0.8,/,/
CN(C)/C=C1\NC(=S)N(c2ccccc2)C1=O,-0.9,7.3,-0.1,0.1,/
CCOC(=O)c1c(NC(C)=O)sc2c(OCC(O)CN(CC)CC)c(Br)ccc12 (stereo not given),16.0,1.4,0.4,53.1*,46.7*
Cc1ccc(CC(NC(=O)c2ccc(C)cc2)C(=O)O)cc1 (stereo not given),-0.6,/,-0.5,1.2,/
CC1(CO)COC2(OC1)C(=O)Nc1ccccc12 (stereo not given),9.2,/,-2.9,-0.8,/
O=C(/C=C/c1cccc(OCc2ccccc2)c1)c1cccnc1,10.1,0.7,-0.7,54.4*,1.6
O=[N+]([O-])c1ccc(C2CC(c3ccccc3)=Nc3ccccc3S2)cc1 (stereo not given),-2.6,4.3,-1.1,61.6*,13.2
SMILES,MC4R antagonist,AI-2 QS modul,MC4R barr agon,NTR1 agonist,NTR1 ag conf
CCOc1ccc(-c2[nH]ncc2-c2ccc(Cl)cc2)c(O)c1,1.2,104.2,6.4,55.4*,5.8
Cc1ccc2nc(-c3ccc(NC(=S)NC(=O)CC(C)C)cc3)sc2c1,1.7,3.3,0.4,0.1,/
CN(Cc1ccccc1)C(=O)c1[nH]cnc1C(=O)N[C@@H](Cc1ccccc1)C(=O)OCc1ccccc1,0.7,12.4,3.9,41.8*,2.2
CCOC(=O)c1c(NC(C)=O)sc2c(OCCN(CC)CC)c(Br)ccc12,-5.4,6.3,-4.2,31.8,/
CCOc1cc(/C=C2/C(=O)ON=C2C)ccc1OCc1ccc(F)cc1,20.6,3.1,0.2,57.1*,64.0*
CCCCCCn1ccc(=N)cc1,3.0,1.0,-1.0,5.6,/
CCc1cc(-c2[nH]ncc2-c2ccc(OC)cc2)c(O)cc1O,4.0,20.2,-1.2,17.6,/
COc1ccc(-c2nc3c4c(ncn3n2)-c2ccccc2CC42CCCC2)cc1,-1.4,25.9,-0.8,-2.0,/
COC(=O)c1ccc2c(c1)C(C)(C)C(/C=C/c1ccc(OC)c(OC)c1OC)=[N+]2C,8.8,15.2,-0.6,38.1,/
O=c1c2ccccc2c(C=Nc2ccc(O)cc2)c(O)n1Cc1ccccc1,-2.7,1.6,0.2,40.0,4.5
COc1cc2c3nnc(-c4ccccc4)c-3cn(Cc3ccccc3F)c2cc1OC,/,18.2,/,114.9*,90.1*
CCN1C(=O)/C(=C/N(C(C)=O)c2ccccc2)N(c2ccccc2)C1=S,13.3,20.9,-2.2,41.8*,60.7*
CCN1CCN(CCCNC(=O)c2ccc(/C=C3/Sc4ccccc4N(Cc4ccccc4F)C3=O)cc2)CC1,-1.7,26.9,7.1,41.1*,6.8
CC(C)(C)c1cc(NC(=O)C2(C)CCN2C(=O)c2ccccc2CCc2ccccc2)no1 (stereo not given),8.3,/,0.6,/,/
COc1ccc(NC(=O)NCCCCc2ccccc2)cc1,11.4,-4.4,-0.4,-0.5,/
COc1ccc(O)c(-c2cc(-c3cccc(Br)c3)n[nH]2)c1,11.0,12.5,5.7,54.8*,15.6
Oc1ccc(/C=N/Nc2nc(-c3ccc(Cl)cc3)cc(C(F)(F)F)n2)cc1,5.8,80.1,13.8*,61.2*,14.9
COc1ccc(N2CCN(c3nc(NCCc4ccc(OC)c(OC)c4)nc(OC)n3)CC2)cc1,16.8,-0.5,1.8,43.6*,32.1
COc1ccc(C(=O)n2nc(-c3ccco3)nc2N)cc1,4.4,42.5,-0.6,52.4*,4.7
O=C(NC1CCCCC1)c1cc(S(=O)(=O)N2CCOCC2)c(Cl)cc1Cl,-2.9,11.8,-1.1,-1.3,/
Cc1cc(N/N=C/c2ccccc2O)nc(-c2ccccc2O)n1,-0.1,23.2,-1.1,62.9*,1.9
Nc1ccc(C(=O)N/N=C/c2c[nH]c3ccccc23)cc1,2.6,20.6,-1.6,-0.4,/
CN(c1ccccc1)c1nc(N)c([N+](=O)[O-])c(Nc2cccc(F)c2)n1,12.3,4.3,-0.1,44.1*,37.5
Cc1cccc(OCC(=O)NNc2c3ccccc3nc3ccccc23)c1,0.2,19.1,2.6,35.9,/

# High-throughput results deposited in PubChem by several laboratories.
